Test results reported in ChEMBL document CHEMBL1140137, “Synthesis, ex vivo evaluation, and radiolabeling of potent 1,5-diphenylpyrrolidin-2-one cannabinoid subtype-1 receptor ligands as candidates for in vivo imaging” (J Med Chem, 2008).

What was measured:
[1] = molecular target: Cannabinoid receptor 2 (Homo sapiens) (UniProt P34972); assay: Antagonist activity at human CB2 receptor in Sf9 cells assessed as GTPgammaS binding; format: functional, cell-based
Procedure, shortened: (§1)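 GTPγ35S binding was read by anti-Gi antibody-capture scintillation proximity assay. Membranes came from CHO cells expressing human CB1 and from Sf9 cells expressing human CB2. Antagonist dose-responses were run against methanandamide at 80% efficacious dose. Kb = IC50/(1+[agonist]/EC50), with four-parameter fits. Values are the mean ± SEM of at least three independent determinations. Selectivity was taken from the CB1 and CB2 Kb values.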

Homo sapiens = organism: Homo sapiens; assay: Selectivity for human CB1 receptor over human CB2 receptor; procedure, shortened: as §1
[2] = Drug uptake in Rimonabant pretreated Sprague-Dawley rat CB1 rich frontal cerebral cortex at […], iv after 0.25 hrs; format: ADME, organism-based; set-up: route intravenous; conditions: read-out: Drug uptake
Procedure, shortened: (§2)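 Adult male Sprague-Dawley rats (225–250 g) were used, three per time point. […] Ligand was dosed at 30 μg/kg i.v. in intralipid/1% AcOH diluted with water. Frontal cortex was taken at 0.25–8 h, homogenized in MeCN/0.1% HCO2H, centrifuged, and the supernatant quantified by LC-MS (ng/g).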

[3] = Drug uptake in Rimonabant pretreated Sprague-Dawley rat CB1 rich frontal cerebral cortex at […], iv after 8 hrs; format: ADME, organism-based; set-up: route intravenous; conditions: read-out: Drug uptake; procedure, shortened: as §2
[4] = Drug uptake in Sprague-Dawley rat frontal cerebral cortex at 30 μg/kg, iv after 8 hrs
[5] = Drug uptake in Sprague-Dawley rat frontal cerebral cortex at 30 μg/kg, iv after 0.5 hrs
[6] = Drug uptake in Sprague-Dawley rat frontal cerebral cortex at 30 μg/kg, iv after 0.25 hrs

Chain of Cannabinoid receptor 2 (Homo sapiens) (P34972 whole entry): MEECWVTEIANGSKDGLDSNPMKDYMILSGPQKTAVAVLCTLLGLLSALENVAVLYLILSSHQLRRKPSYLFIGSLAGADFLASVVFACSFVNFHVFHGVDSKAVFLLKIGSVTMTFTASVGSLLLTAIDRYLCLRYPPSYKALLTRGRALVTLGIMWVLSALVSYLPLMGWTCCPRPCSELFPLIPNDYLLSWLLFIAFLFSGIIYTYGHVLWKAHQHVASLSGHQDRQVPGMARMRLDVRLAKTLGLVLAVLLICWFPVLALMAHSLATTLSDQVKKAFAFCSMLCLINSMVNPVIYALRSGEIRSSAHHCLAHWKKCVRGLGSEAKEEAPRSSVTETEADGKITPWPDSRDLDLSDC

`COc1cccc([C@H]2C[C@@H](N[C@H](C)c3ccc(F)cc3)C(=O)N2c2ccc(C(F)(F)F)cc2)c1` gave a Kb [1] of 0.466 µM, a Selectivity ratio (Homo sapiens) of 2160 and a concentration at 0.25 h [2] of 17.3 ng/g. It also gave a concentration at 8 h [3] of 0.8 ng/g, a concentration at 8 h [4] of 10.5 ng/g and a concentration at 0.5 h [5] of 48 ng/g.

For `C[C@@H](N[C@@H]1C[C@H](c2cccc(OCF)c2)N(c2ccc(C(F)(F)F)cc2)C1=O)c1ccccc1`, the Kb [1] was 0.669 µM, the Selectivity ratio (Homo sapiens) was 3580 and the concentration at 0.25 h [2] was 9.7 ng/g. For the same compound, the concentration at 8 h [4] was 8.2 ng/g and the concentration at 0.5 h [5] was 39.3 ng/g.

In the case of `C[C@@H](N[C@@H]1C[C@H](c2cccc(OCCF)c2)N(c2ccc(C(F)(F)F)cc2)C1=O)c1ccccc1`, the Kb [1] is reported as > 8.26 µM, the Selectivity ratio (Homo sapiens) is reported as > 19500 and the concentration at 0.25 h [2] is reported as 6.5 ng/g. The concentration at 8 h [4] was 0.7 ng/g and the concentration at 0.25 h [6] was 22 ng/g.

In the case of `COc1cccc([C@H]2C[C@@H](N[C@H](C)c3ccccc3)C(=O)N2c2ccc(C(F)(F)F)cc2)c1` [MEPPEP], the concentration at 0.25 h [2] is reported as 11.5 ng/g, the concentration at 8 h [4] is reported as 8.5 ng/g and the concentration at 0.25 h [6] is reported as 39 ng/g.
